Reference: ChEMBL document CHEMBL2163232, “4-Phenyl-7-azaindoles as potent, selective and bioavailable IKK2 inhibitors demonstrating good in vivo efficacy” (Bioorg Med Chem Lett, 2012)
Converted amounts (≈) assume the structure as drawn. The source made the active and inactive calls. The calls are words filed in the database; no cut-off is given here.

Legend:
[1] = system: Blood; test: Inhibition of LPS-stimulated TNFalpha production in human Whole blood; assay type: functional, tissue-based
[2] = molecular target: T1, Inhibitor of nuclear factor kappa-B kinase subunit alpha (Homo sapiens, UniProt O15111); test: Inhibition of IKK1 in presence of 1 uM ATP
T1 sequence (O15111 whole entry): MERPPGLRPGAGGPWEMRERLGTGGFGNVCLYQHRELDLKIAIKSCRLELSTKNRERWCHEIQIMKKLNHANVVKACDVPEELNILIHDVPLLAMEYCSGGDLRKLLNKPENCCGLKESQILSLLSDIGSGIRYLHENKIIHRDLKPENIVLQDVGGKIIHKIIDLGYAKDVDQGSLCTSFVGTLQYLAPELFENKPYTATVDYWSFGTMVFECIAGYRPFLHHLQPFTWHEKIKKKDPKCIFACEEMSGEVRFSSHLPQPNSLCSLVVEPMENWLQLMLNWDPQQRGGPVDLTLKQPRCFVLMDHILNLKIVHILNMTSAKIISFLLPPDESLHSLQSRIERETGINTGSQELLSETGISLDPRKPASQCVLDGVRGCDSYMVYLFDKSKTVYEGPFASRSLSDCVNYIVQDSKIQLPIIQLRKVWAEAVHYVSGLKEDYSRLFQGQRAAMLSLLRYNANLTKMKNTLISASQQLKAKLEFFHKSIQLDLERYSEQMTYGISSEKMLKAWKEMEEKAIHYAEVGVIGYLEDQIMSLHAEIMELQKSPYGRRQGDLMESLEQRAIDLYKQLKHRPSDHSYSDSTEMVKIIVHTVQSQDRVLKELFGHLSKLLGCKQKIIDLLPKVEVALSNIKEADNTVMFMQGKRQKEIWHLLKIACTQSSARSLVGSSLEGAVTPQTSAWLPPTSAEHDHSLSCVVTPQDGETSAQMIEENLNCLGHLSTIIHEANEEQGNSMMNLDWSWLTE

[3] = molecular target: T2, Inhibitor of nuclear factor kappa-B kinase subunit beta (Homo sapiens, UniProt O14920); test: Inhibition of IKK2 in presence of 1 uM ATP
T2 sequence (O14920 whole entry): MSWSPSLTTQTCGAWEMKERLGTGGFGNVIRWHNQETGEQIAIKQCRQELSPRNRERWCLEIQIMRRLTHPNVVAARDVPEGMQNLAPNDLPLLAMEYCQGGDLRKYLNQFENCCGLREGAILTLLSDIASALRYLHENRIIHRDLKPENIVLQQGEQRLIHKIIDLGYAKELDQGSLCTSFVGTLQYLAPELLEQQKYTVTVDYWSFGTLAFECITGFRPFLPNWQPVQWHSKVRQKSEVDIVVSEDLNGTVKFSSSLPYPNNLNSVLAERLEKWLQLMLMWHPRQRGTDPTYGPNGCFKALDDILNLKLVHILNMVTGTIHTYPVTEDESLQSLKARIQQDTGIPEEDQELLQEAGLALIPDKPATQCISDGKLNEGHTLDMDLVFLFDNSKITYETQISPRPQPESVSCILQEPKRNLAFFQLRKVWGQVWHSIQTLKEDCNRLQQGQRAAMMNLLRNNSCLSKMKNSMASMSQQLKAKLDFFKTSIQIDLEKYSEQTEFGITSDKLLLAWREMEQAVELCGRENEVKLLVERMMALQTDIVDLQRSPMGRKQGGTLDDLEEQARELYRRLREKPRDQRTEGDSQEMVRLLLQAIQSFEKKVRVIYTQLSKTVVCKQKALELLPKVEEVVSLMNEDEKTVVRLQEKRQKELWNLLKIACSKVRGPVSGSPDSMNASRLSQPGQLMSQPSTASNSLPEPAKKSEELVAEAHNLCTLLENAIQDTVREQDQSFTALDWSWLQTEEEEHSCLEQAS

[4] = Volume of distribution in rat; assay type: ADME, organism-based; conditions: in vivo
In short: (§1)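 Rat pharmacokinetics: 1 mg/kg given IV (n = 2) or orally (n = 1); clearance derived from the IV arm.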

[5] = Oral bioavailability in rat at 1 mg/kg; assay type: ADME, organism-based; conditions: in vivo; in short: as §1
[6] = Half life in rat at 1 mg/kg, iv; assay type: ADME, organism-based; design: dose 1 mg/kg, route intravenous; conditions: in vivo; in short: as §1
[7] = Clearance in rat at 1 mg/kg, iv; assay type: ADME, organism-based; design: dose 1 mg/kg, route intravenous; conditions: in vivo; in short: as §1
[8] = molecular target: Albumin (Homo sapiens, UniProt P02768); test: Binding affinity to human serum albumin; assay type: ADME; conditions: isolated protein
Chain of Albumin (P02768 whole entry): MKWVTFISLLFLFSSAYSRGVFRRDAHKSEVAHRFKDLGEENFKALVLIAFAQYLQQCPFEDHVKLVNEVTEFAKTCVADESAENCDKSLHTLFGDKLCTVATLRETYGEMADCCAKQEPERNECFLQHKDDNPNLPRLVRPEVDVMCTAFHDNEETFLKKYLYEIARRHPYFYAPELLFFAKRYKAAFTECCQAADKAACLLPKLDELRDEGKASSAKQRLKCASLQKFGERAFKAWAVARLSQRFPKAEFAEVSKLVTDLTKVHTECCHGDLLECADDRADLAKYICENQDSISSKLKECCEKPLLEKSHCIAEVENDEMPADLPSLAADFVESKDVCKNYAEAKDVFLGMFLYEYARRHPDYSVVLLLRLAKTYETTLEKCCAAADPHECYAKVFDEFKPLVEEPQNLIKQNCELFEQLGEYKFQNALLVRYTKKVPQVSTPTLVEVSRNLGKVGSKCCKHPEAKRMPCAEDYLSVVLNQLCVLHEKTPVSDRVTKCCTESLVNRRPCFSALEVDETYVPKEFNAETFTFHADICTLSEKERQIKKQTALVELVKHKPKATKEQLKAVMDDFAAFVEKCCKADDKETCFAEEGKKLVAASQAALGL

[9] = molecular target: T2, Inhibitor of nuclear factor kappa-B kinase subunit beta; test: Inhibition of IKK2 in human A549 cells assessed as inhibition of TNFalpha-induced NFKB activation; assay type: cell-based
[10] = system: Rattus norvegicus; test: Antiinflammatory activity in po dosed Lewis rat assessed as inhibition of LPS-induced neutrophil lung infiltration compound administered 30 mins before LPS challenge relative to vehicle-treated control; assay type: functional
In short: (§2)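 Male Lewis rats (n = 4 per group, vehicle included) dosed orally at 10, 30 and 100 µmol/kg in 2% DMSO/0.5% methylcellulose with NaOH, 30 min before 20 min exposure to aerosolized 0.1 mg/ml E. coli 026:B6 LPS. Neutrophils in BAL fluid counted 4 h post-LPS by differential (Diff-Quick) and haemocytometer counts. Results given as % inhibition versus vehicle, ED50 derived; ANOVA with Dunnett's test.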

[11] = Plasma protein binding in human; assay type: ADME, cell-free; conditions: read-out: PPB (converted)
[12] = Aqueous solubility of the compound; assay type: physicochemical; conditions: aqueous solution
[13] = system: Hepatocyte; test: Intrinsic clearance in rat hepatocytes; assay type: ADME, cell-based, Liver
[14] = molecular target: Voltage-gated inwardly rectifying potassium channel KCNH2 (Homo sapiens, UniProt Q12809); test: Inhibition of human ERG
Chain of Voltage-gated inwardly rectifying potassium channel KCNH2 (Q12809 whole entry): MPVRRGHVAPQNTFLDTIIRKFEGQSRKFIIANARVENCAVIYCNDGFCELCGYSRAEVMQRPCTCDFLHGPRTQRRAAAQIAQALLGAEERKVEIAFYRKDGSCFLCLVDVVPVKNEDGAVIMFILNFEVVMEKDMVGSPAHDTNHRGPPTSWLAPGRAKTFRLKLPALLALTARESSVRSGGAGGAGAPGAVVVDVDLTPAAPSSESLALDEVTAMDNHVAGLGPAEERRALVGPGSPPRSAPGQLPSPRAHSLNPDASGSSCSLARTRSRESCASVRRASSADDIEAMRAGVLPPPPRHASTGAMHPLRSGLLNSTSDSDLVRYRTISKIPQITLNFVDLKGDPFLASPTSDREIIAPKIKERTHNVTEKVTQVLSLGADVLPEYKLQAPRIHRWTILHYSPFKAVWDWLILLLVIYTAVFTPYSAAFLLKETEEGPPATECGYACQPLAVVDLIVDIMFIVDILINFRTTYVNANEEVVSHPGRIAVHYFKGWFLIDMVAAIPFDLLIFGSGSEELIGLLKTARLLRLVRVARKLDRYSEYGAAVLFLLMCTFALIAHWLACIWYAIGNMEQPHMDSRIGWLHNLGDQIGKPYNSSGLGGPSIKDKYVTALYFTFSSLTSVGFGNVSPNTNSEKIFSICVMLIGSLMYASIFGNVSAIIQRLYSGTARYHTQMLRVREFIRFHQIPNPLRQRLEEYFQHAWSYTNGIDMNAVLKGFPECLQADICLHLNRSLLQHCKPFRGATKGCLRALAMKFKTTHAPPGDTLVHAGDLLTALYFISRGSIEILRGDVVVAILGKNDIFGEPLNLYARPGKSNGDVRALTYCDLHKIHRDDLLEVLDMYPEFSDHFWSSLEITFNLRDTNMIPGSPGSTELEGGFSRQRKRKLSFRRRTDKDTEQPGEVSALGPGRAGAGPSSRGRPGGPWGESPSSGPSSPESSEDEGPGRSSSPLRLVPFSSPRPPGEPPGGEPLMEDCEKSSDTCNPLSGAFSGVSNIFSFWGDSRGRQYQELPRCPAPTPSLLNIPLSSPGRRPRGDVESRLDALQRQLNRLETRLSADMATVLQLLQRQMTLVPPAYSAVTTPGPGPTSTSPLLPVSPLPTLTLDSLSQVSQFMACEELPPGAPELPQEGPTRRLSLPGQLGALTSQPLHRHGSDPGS

[15] = Plasma protein binding in rat; assay type: ADME, cell-free; conditions: read-out: PPB (converted)
[16] = molecular target: T3, Cytochrome P450 1A2 (Homo sapiens, UniProt P05177); test: inhibition of CYP1A2; assay type: ADME
T3 sequence (P05177 whole entry): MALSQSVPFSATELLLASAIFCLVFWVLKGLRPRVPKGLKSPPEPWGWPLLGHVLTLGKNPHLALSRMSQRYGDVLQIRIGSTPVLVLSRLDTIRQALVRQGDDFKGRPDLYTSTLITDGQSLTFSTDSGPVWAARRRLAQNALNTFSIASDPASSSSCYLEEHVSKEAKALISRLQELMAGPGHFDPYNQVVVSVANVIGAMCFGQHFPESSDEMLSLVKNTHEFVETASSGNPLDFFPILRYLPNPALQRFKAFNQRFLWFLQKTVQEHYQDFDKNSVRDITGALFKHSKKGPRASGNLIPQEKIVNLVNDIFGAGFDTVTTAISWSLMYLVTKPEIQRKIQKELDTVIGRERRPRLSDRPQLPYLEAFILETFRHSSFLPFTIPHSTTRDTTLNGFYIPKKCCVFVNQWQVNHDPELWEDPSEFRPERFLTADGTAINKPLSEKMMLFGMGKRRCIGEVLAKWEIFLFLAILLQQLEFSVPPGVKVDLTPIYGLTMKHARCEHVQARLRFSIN

[17] = system: Hepatocyte; test: Intrinsic clearance in human hepatocytes; assay type: ADME, cell-based, Liver
[18] = molecular target: Cytochrome P450 2D6 (Homo sapiens, UniProt P10635); test: inhibition of CYP2D6; assay type: ADME
Chain of Cytochrome P450 2D6 (P10635 whole entry): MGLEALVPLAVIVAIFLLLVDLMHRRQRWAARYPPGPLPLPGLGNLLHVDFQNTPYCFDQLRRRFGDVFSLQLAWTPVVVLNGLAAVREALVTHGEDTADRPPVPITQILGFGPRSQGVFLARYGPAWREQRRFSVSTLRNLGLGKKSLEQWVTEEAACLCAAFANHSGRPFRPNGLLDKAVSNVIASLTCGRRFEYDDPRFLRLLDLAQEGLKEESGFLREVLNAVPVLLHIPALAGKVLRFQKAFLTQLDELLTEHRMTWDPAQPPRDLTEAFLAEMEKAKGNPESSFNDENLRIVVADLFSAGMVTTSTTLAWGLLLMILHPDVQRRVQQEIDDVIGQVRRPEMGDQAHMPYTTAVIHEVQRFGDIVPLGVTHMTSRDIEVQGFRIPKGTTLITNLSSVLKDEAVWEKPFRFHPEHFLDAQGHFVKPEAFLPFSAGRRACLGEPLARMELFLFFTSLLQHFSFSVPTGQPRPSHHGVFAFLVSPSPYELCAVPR

[19] = molecular target: Cytochrome P450 2C9 (Homo sapiens, UniProt P11712); test: inhibition of CYP2C9; assay type: ADME
Chain of Cytochrome P450 2C9 (P11712 whole entry): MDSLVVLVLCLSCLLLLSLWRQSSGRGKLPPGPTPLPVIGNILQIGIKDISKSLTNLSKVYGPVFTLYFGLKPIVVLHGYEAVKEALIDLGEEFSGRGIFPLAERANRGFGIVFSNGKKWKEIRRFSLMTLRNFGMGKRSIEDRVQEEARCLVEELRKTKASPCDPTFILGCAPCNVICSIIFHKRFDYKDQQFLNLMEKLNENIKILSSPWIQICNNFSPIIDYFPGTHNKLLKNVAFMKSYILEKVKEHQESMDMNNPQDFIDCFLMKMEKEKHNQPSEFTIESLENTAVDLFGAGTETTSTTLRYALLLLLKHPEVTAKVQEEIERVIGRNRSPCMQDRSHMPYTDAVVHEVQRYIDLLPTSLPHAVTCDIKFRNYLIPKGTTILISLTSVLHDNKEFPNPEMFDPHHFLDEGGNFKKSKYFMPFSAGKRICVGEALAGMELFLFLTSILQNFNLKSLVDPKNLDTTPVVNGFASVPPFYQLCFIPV

[20] = molecular target: Cytochrome P450 3A4 (Homo sapiens, UniProt P08684); test: inhibition of CYP3A4; assay type: ADME
Chain of Cytochrome P450 3A4 (P08684 whole entry): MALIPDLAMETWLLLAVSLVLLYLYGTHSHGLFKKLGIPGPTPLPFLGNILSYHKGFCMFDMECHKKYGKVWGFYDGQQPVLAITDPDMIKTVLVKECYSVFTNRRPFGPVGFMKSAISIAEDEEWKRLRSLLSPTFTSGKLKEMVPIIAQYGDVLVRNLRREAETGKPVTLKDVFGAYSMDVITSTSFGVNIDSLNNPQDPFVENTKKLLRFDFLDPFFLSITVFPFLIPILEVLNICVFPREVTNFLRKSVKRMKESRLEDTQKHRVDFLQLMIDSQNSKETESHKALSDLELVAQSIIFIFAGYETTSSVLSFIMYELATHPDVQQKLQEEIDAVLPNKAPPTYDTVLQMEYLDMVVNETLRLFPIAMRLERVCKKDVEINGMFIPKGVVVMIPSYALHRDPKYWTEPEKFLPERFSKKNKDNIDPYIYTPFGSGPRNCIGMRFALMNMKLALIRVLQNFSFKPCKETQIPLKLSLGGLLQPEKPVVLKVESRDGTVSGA

[21] = system: Blood; test: Inhibition of LPS-stimulated TNFalpha production in rat Whole blood; assay type: functional, tissue-based
[22] = Fraction unbound in human plasma; assay type: ADME, cell-free
[23] = system: Rattus norvegicus; test: Antiinflammatory activity in Lewis rat assessed as inhibition of LPS-induced neutrophil lung infiltration at 30 umol/kg, po administered 30 mins before LPS challenge relative to vehicle-treated control; assay type: functional, organism-based; in short: as §2

| Structure (SMILES) | IC50 [1] | IC50 [2] | IC50 [3] | also measured |
| --- | --- | --- | --- | --- |
| Cc1cc2c(-c3ccc(S(=O)(=O)NCCO)cc3)ccnc2[nH]1 | 2510 nM | – | – | – |
| O=S1(=O)CCC(NS(=O)(=O)c2ccc(-c3ccnc4[nH]c(Cn5ccnn5)cc34)cc2)CC1 | 1260 nM | 50.1 nM | 15.8 nM | – |
| CC(C)c1cc2c(-c3ccc(S(=O)(=O)NCCO)cc3)ccnc2[nH]1 | 1580 nM | 398 nM | 7.94 nM | Vd [4]: 0.8 L/kg; bioavailability [5]: 18%; half-life [6]: 27 min; clearance [7]: 39 mL/min/kg |
| Cc1cc2c(-c3ccc(S(=O)(=O)N(C)CCO)cc3)ccnc2[nH]1 | 3160 nM | – | – | Activity [8]: 91%; IC50 [9]: 794 nM |
| O=S1(=O)CCC(NS(=O)(=O)c2ccc(-c3ccnc4[nH]c(C5CC5)cc34)cc2)CC1 | 251 nM | 6.31 nM | 3.98 nM | – |
| Cc1cc2c(-c3ccc(S(=O)(=O)NCC(C)(C)O)cc3)ccnc2[nH]1 | 1000 nM | 200 nM | 10 nM | bioavailability [5]: 32%; half-life [6]: 36 min; clearance [7]: 70 mL/min/kg |
| C[C@@H](CO)NS(=O)(=O)c1ccc(-c2ccnc3[nH]c(C4CC4)cc23)cc1 | 501 nM | 251 nM | 7.94 nM | bioavailability [5]: 29%; half-life [6]: 54 min; clearance [7]: 15 mL/min/kg |
| Cc1cc2c(-c3ccc(S(=O)(=O)NC4CCS(=O)(=O)CC4)cn3)ccnc2[nH]1 | 1000 nM | 79.4 nM | 79.4 nM | – |
| CC(C)(C)c1cc2c(-c3ccc(S(=O)(=O)NC4CCS(=O)(=O)CC4)cc3)ccnc2[nH]1 | 631 nM | 25.1 nM | 7.94 nM | – |
| CCc1cc2c(-c3ccc(S(=O)(=O)NC4CCS(=O)(=O)CC4)cc3)ccnc2[nH]1 | 398 nM | 6.31 nM | 5.01 nM | – |
| O=S1(=O)CCC(NS(=O)(=O)c2ccc(-c3ccnc4[nH]c(C5CCNCC5)cc34)cc2)CC1 | 631 nM | 31.6 nM | 15.8 nM | – |
| CC(C)c1cc2c(-c3ccc(S(=O)(=O)NC4CCS(=O)(=O)CC4)cc3)ccnc2[nH]1 | 251 nM | 6.31 nM | 6.31 nM | – |
| Cc1cc2c(-c3ccc(S(=O)(=O)NC4CCS(=O)(=O)CC4)nc3)ccnc2[nH]1 | 398 nM | 7.94 nM | 12.6 nM | – |
| Cc1cc2c(-c3ccc(S(=O)(=O)NC4CCS(=O)(=O)CC4)cc3)ccnc2[nH]1 | 398 nM | – | – | – |
| Cc1cc2c(-c3ncc(S(=O)(=O)NC4CCS(=O)(=O)CC4)cn3)ccnc2[nH]1 | 3160 nM | 158 nM | 794 nM | – |
| C[C@@H](CO)NS(=O)(=O)c1ccc(-c2ccnc3[nH]c(C(F)(F)F)cc23)cc1 | 1260 nM | 316 nM | 20 nM | bioavailability [5]: 83%; half-life [6]: 192 min; clearance [7]: 7 mL/min/kg |
| O=S(=O)(NCCO)c1ccc(-c2ccnc3[nH]c(C(F)(F)F)cc23)cc1 | 2510 nM | 200 nM | 15.8 nM | – |
| CC(C)(O)CNS(=O)(=O)c1ccc(-c2ccnc3[nH]c(C4CC4)cc23)cc1 | 1000 nM | 316 nM | 6.31 nM | bioavailability [5]: 100%; half-life [6]: 42 min; clearance [7]: 14 mL/min/kg |
| CN(C)Cc1cc2c(-c3ccc(S(=O)(=O)NC4CCS(=O)(=O)CC4)cc3)ccnc2[nH]1 | 1260 nM | 100 nM | 20 nM | – |
| O=S(=O)(NCCO)c1ccc(-c2ccnc3[nH]c(C4CC4)cc23)cc1 | 1260 nM | 200 nM | 7.94 nM | ED50 [10]: 28.2 µmol/kg; inhibition [10]: Dose-dependent effect; fraction unbound [11]: 0.066; solubility [12]: 64 µM (≈ 22.9 µg/mL); CLH [13]: < 1 mL/min/g; IC50 [14]: > 50100 nM; fraction unbound [15]: 0.024; IC50 [16]: > 10000 nM; CLH [17]: < 1 mL/min/g; IC50 [18]: > 10000 nM; IC50 [19]: 7000 nM; IC50 [20]: > 10000 nM; Vd [4]: 0.6 L/kg; bioavailability [5]: 49%; half-life [6]: 36 min; clearance [7]: 13 mL/min/kg; IC50 [9]: 200 nM; IC50 [21]: 6310 nM; fraction unbound [22]: 0.07; inhibition [23]: Active |
| CC(C)(C)c1cc2c(-c3ccc(S(=O)(=O)NCCO)cc3)ccnc2[nH]1 | 1000 nM | 794 nM | 20 nM | – |
